Experimental data as given in ChEMBL document CHEMBL4145525, “Machine learning prioritizes synthesis of primaquine ureidoamides with high antimalarial activity and attenuated cytotoxicity” (Eur J Med Chem, 2018).

Key:
Plasmodium falciparum = assay: Antiplasmodial activity against erythrocytic stage of Plasmodium falciparum NF54 assessed as reduction in [3H]hypoxanthine incorporation after 48 hrs by liquid scintillation counting method; assay type: functional, organism-based
Procedure, shortened: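 Asexual blood-stage NF54 grown in hypoxanthine-free RPMI 1640 with HEPES, NaHCO3, neomycin and Albumax, using washed human A+ erythrocytes at 2.5% hematocrit and 0.3% parasitemia. Compounds were made as 10 mg/ml DMSO stocks and run as eleven 3-fold dilutions, 100 to 0.002 µg/ml. Incubation at 37 °C in 4% CO2, 3% O2, 93% N2. After 48 h, 0.5 µCi 3H-hypoxanthine was added for a further 24 h, then harvested and scintillation counted. IC50 by linear interpolation of sigmoidal curves; averages of 2–3 independent experiments.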

[1] = Selectivity index, ratio of IC50 for rat L6 cells to IC50 for erythrocytic stage of Plasmodium falciparum NF54; assay type: toxicity; conditions: read-out: Ratio IC50
Procedure, shortened: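 Ratio of the L6 cytotoxicity IC50 to the IC50 against P. falciparum NF54.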

L6 = assay: Cytotoxicity against rat L6 cells assessed as reduction in cell viability after 70 hrs by Alamar blue assay; assay type: cell-based; conditions: L6, 70 h
Procedure, shortened: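 L6 rat skeletal myoblasts were plated at 4000 cells/well in RPMI 1640 with L-glutamine and 10% FBS. Eleven 3-fold drug dilutions, 100 to 0.002 µg/ml. After 70 h, Alamar Blue was added for 2 h and fluorescence read (ex 536 nm, em 588 nm). IC50 by linear interpolation from sigmoid dose-inhibition curves.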

MCF7 = assay: Cytotoxicity against human MCF7 cells assessed as growth inhibition after 72 hrs by MTT assay; assay type: cell-based; conditions: MCF7, 72 h
Procedure, shortened: (§1)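 Monolayers grown in DMEM or RPMI-1640 with 10% FBS, 2 mM L-glutamine and penicillin/streptomycin at 37 °C, 5% CO2. Seeded at 2×10^4–4×10^4 cells/well and attached for 24 h. Five serial 10-fold dilutions added, final DMSO <0.2%. MTT read-out at 72 h; percentage growth calculated. IC50 by linear interpolation between concentrations bracketing 50% growth; at least two biological replicates.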

HL-60 = assay: Cytotoxicity against human HL60 cells assessed as growth inhibition after 72 hrs by MTT assay; assay type: cell-based; conditions: HL-60, 72 h
SW-620 = assay: Cytotoxicity against human SW620 cells assessed as growth inhibition after 72 hrs by MTT assay; assay type: cell-based; conditions: SW-620, 72 h; procedure, shortened: as §1
HCT-116 = assay: Cytotoxicity against human HCT116 cells assessed as growth inhibition after 72 hrs by MTT assay; assay type: cell-based; conditions: HCT-116, 72 h
Procedure, shortened: (§2)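 Cells cultured in DMEM or RPMI-1640 with 10% FBS, 2 mM L-glutamine and antibiotics at 37 °C, 5% CO2. Seeded at 2×10^4–4×10^4 cells/well and attached for 24 h before five serial 10-fold compound dilutions, final DMSO <0.2%. MTT at 72 h. IC50 interpolated between the two concentrations flanking 50% growth inhibition; single experiment.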

CAPAN-1 = assay: Cytotoxicity against human Capan1 cells assessed as growth inhibition after 72 hrs by MTT assay; assay type: cell-based; conditions: CAPAN-1, 72 h; procedure, shortened: as §2
K562 = assay: Cytotoxicity against human K562 cells assessed as growth inhibition after 72 hrs by MTT assay; assay type: cell-based; conditions: K562, 72 h
NCI-H460 = assay: Cytotoxicity against human NCI-H460 cells assessed as growth inhibition after 72 hrs by MTT assay; assay type: cell-based; conditions: NCI-H460, 72 h; procedure, shortened: as §1

Row | SMILES | IC50 (Plasmodium falciparum) | selectivity ratio [1] | IC50 (L6) | other results
1 | COc1cc(NC(C)CCCNC(=O)NCCCC(C)Nc2cc(OC)cc3cccnc23)c2ncccc2c1 (stereo unspecified) | 6.4 µM | > 28.1 | > 180 µM | 
2 | COc1ccc(/C=C/C(=O)NCCCC(C)Nc2cc(OC)cc3cccnc23)cc1 (stereo unspecified) | 12.4 µM | > 19.4 | > 240 µM | 
3 | COc1cc(NC(C)CCCNC(=O)/C=C/c2ccccc2)c2ncccc2c1 (stereo unspecified) | 15.1 µM | 1.2 | 18.5 µM | 
4 | COc1cc(NC(C)CCCNC(=O)/C=C/c2ccc(Cl)cc2)c2ncccc2c1 (stereo unspecified) | 13.7 µM | 1.2 | 16.8 µM | 
5 | COc1ccc(/C(=N/NC(=O)NNC(=O)NCCCC(C)Nc2cc(OC)cc3cccnc23)c2ccccc2)cc1 (stereo unspecified) | 5.6 µM | 2.9 | 16 µM | 
6 | COc1cc(NC(C)CCCNC(=O)NNC(=O)NCCCC(C)Nc2cc(OC)cc3cccnc23)c2ncccc2c1 (stereo unspecified) | 3.7 µM | 20.7 | 76.6 µM | 
7 | COc1cc(NC(C)CCCNC(=O)NNC(=O)N(CCO)CCO)c2ncccc2c1 (stereo unspecified) | 41.4 µM | 4.3 | 178 µM | 
8 | COc1ccc(/C(=N/NC(=O)NCCCC(C)Nc2cc(OC)cc3cccnc23)c2ccccc2)cc1 (stereo unspecified) | 4.1 µM | > 47.6 | > 195 µM | 
9 | COc1cc(NC(C)CCCNC(=O)NCCNC(c2ccccc2)(c2ccccc2)c2ccccc2)c2ncccc2c1 (stereo unspecified) | 1.5 µM | > 114 | > 171 µM | 
10 | COc1cc(NC(C)CCCNC(=O)Nc2cc(C(F)(F)F)cc(C(F)(F)F)c2)c2ncccc2c1 (stereo unspecified) | 11.9 µM | 1.3 | 14.9 µM | 
11 | COc1cc(NC(C)CCCNC(=O)NNC(=O)Nc2cccc(Cl)c2)c2ncccc2c1 (stereo unspecified) | 14.9 µM | 3.9 | 58.6 µM | 
12 | COc1cc(NC(C)CCCNC(=O)NNC(=O)Nc2cccc(C(F)(F)F)c2)c2ncccc2c1 (stereo unspecified) | 11.8 µM | 2.7 | 32.1 µM | 
13 | COc1cc(NC(C)CCCNC(=O)NNC(=O)/C=C/c2cc(OC)c(OC)c(OC)c2)c2ncccc2c1 (stereo unspecified) | 4.5 µM | 30.7 | 138 µM | 
14 | COc1cc(NC(C)CCCNC(=O)NNC(=O)/C=C/c2cccc(C(F)(F)F)c2)c2ncccc2c1 (stereo unspecified) | > 19.4 µM | < 0.5 | 10.6 µM | 
15 | COc1cc(NC(C)CCCNC(=O)NNC(=O)/C=C/c2ccccc2)c2ncccc2c1 (stereo unspecified) | 17.2 µM | 0.8 | 13.9 µM | 
16 | COc1cc(NC(C)CCCNC(=O)NNC(=O)/C=C/c2ccc(OC)c(OC)c2)c2ncccc2c1 (stereo unspecified) | > 19.7 µM | < 1.9 | 37 µM | 
17 | COc1cc(NC(C)CCCNC(=O)NNC(=O)NOCc2ccccc2)c2ncccc2c1 (stereo unspecified) | 20.8 µM |  |  | 
18 | COc1cc(NC(C)CCCNC(=O)NNC(=O)NCc2ccccc2)c2ncccc2c1 (stereo unspecified) | > 111 µM |  |  | 
19 | COc1cc(NC(C)CCCNC(=O)/C=C/c2ccc(C(F)(F)F)cc2)c2ncccc2c1 (stereo unspecified) | 12.9 µM | 12.4 | 160 µM | 
20 | COc1cc(NC(C)CCCNC(=O)NNC(=O)/C=C/c2ccccc2F)c2ncccc2c1 (stereo unspecified) | > 21.4 µM | < 1.2 | 25.1 µM | 
21 | COc1cc(NC(C)CCCNC(=O)/C=C/c2ccccc2F)c2ncccc2c1 (stereo unspecified) | 13.2 µM | 0.3 | 3.5 µM | 
22 | COc1ccc(/C=C/C(=O)NNC(=O)NCCCC(C)Nc2cc(OC)cc3cccnc23)cc1 (stereo unspecified) | 22.2 µM | 0.2 | 3.6 µM | 
23 | COc1cc(NC(C)CCCNC(=O)NNC(=O)NC2CCCCC2)c2ncccc2c1 (stereo unspecified) | 46.3 µM |  |  | 
24 | COc1cc(NC(C)CCCNC(=O)NC(C(=O)Nc2ccc(Br)cc2)c2ccc(Cl)cc2)c2ncccc2c1 (stereo unspecified) | 3.2 µM | 16.9 | 54 µM | IC50 (MCF7): 16 µM; IC50 (HL-60): > 100 µM; IC50 (SW-620): 32 µM; IC50 (HCT-116): > 100 µM; IC50 (CAPAN-1): > 100 µM; IC50 (K562): > 100 µM; IC50 (NCI-H460): 52 µM
25 | COc1cc(NC(C)CCCNC(=O)NCc2ccncc2)c2ncccc2c1 (stereo unspecified) | 47.3 µM |  |  | 
26 | COc1cc(NC(C)CCCNC(=O)NCCO)c2ncccc2c1 (stereo unspecified) | 27.4 µM |  |  | 

More lines, main results first:

Row | IC50 (Plasmodium falciparum) | SMILES | selectivity ratio [1] | IC50 (L6) | other results
27 | 10 µM | COc1cc(NC(C)CCCNC(=O)NNC(=O)N(C)C(c2ccccc2)c2ccccc2)c2ncccc2c1 (stereo unspecified) | 1 | 10.4 µM | 
28 | 7.5 µM | COc1cc(NC(C)CCCNC(=O)NNC(=O)NC(c2ccccc2)c2ccc(Cl)cc2)c2ncccc2c1 (stereo unspecified) | 1.1 | 8.4 µM | 
29 | 15.2 µM | COc1cc(NC(C)CCCNC(=O)NNC(=O)Nc2ccc(Cl)c(C(F)(F)F)c2)c2ncccc2c1 (stereo unspecified) |  |  | 
30 | 58.8 µM | COc1cc(NC(C)CCCNC(=O)NNC(=O)NCCCO)c2ncccc2c1 (stereo unspecified) |  |  | 
31 | 43.7 µM | COc1cc(NC(C)CCCNC(=O)NNC(=O)NCCCCCO)c2ncccc2c1 (stereo unspecified) |  |  | 
32 | 66.7 µM | COc1cc(NC(C)CCCNC(=O)NNC(=O)NC(CO)(CO)CO)c2ncccc2c1 (stereo unspecified) |  |  | 
33 | 4.3 µM | COc1cc(NC(C)CCCNC(=O)NC(c2ccccc2)c2ccc(Cl)cc2)c2ncccc2c1 (stereo unspecified) | 32.6 | 140 µM | 
34 | 17.1 µM | COc1cc(NC(C)CCCNC(=O)Nc2ccc(Cl)c(C(F)(F)F)c2)c2ncccc2c1 (stereo unspecified) |  |  | 
35 | 10.3 µM | COc1cc(NC(C)CCCNC(=O)NNC(=O)Nc2ccc(C(F)(F)F)cc2)c2ncccc2c1 (stereo unspecified) | 1.4 | 14.9 µM | 
36 | 17.8 µM | COc1cc(NC(C)CCCNC(=O)NNC(=O)Nc2ccc(Cl)cc2)c2ncccc2c1 (stereo unspecified) | 5.2 | 91.9 µM | 
37 | 17.8 µM | COc1cc(NC(C)CCCNC(=O)NNC(=O)Nc2ccc(Br)cc2)c2ncccc2c1 (stereo unspecified) | 2.2 | 38.7 µM | 
38 | 11.3 µM | COc1cc(NC(C)CCCNC(=O)/C=C/c2cc(C(F)(F)F)cc(C(F)(F)F)c2)c2ncccc2c1 (stereo unspecified) | 14 | 158 µM | 
39 | 11.9 µM | COc1cc(NC(C)CCCNC(=O)/C=C/c2ccc(OC)c(OC)c2)c2ncccc2c1 (stereo unspecified) | > 18.5 | > 220 µM | 
40 | 27.1 µM | COc1cc(NC(C)CCCNC(=O)NNC(=O)NCCc2ccccc2)c2ncccc2c1 (stereo unspecified) |  |  | 
41 | 22.9 µM | COc1cc(NC(C)CCCNC(=O)NNC(=O)/C(C)=C/c2ccccc2)c2ncccc2c1 (stereo unspecified) | 1.6 | 36.5 µM | 
42 | > 24.8 µM | COc1cc(NC(C)CCCNC(=O)/C(C)=C/c2ccccc2)c2ncccc2c1 (stereo unspecified) |  | > 250 µM | 
43 | > 17.1 µM | COc1cc(NC(C)CCCNC(=O)NNC(=O)/C=C/c2cc(C(F)(F)F)cc(C(F)(F)F)c2)c2ncccc2c1 (stereo unspecified) |  | > 170 µM | 
44 | 15.6 µM | COc1cc(NC(C)CCCNC(=O)/C=C/c2cccc(C(F)(F)F)c2)c2ncccc2c1 (stereo unspecified) | 1 | 16.2 µM | 
45 | 20.4 µM | COc1cc(NC(C)CCCNC(=O)NNC(=O)/C=C/c2ccc3c(c2)OCO3)c2ncccc2c1 (stereo unspecified) | 0.8 | 15.5 µM | 
46 | 10.3 µM | COc1cc(NC(C)CCCNC(=O)NNC(=O)NC(c2ccccc2)c2ccccc2)c2ncccc2c1 (stereo unspecified) |  |  | 
47 | 75.4 µM | COc1cc(NC(C)CCCNC(=O)NNC(=O)NC2CCCC2)c2ncccc2c1 (stereo unspecified) |  |  | 
48 | 8.1 µM | COc1cc(NC(C)CCCNC(=O)/C=C/c2cc(OC)c(OC)c(OC)c2)c2ncccc2c1 (stereo unspecified) | > 25.9 | > 210 µM | 
49 | 22.1 µM | COc1cc(NC(C)CCCNC(=O)/C=C/c2ccc3c(c2)OCO3)c2ncccc2c1 (stereo unspecified) | 1.3 | 29 µM | 
50 | > 19.4 µM | COc1cc(NC(C)CCCNC(=O)NNC(=O)/C=C/c2ccc(C(F)(F)F)cc2)c2ncccc2c1 (stereo unspecified) | < 1.5 | 28.3 µM | 
51 | 24.2 µM | COc1cc(NC(C)CCCNC(=O)NNC(=O)/C=C/c2ccc(Cl)cc2)c2ncccc2c1 (stereo unspecified) | 0.3 | 7.3 µM | 
52 | 42.1 µM | COc1cc(NC(C)CCCNC(=O)NC2CCCCC2)c2ncccc2c1 (stereo unspecified) |  |  | 
53 | 8.1 µM | COc1cc(NC(C)CCCNC(=O)N(C2CCCCC2)C2CCCCC2)c2ncccc2c1 (stereo unspecified) |  |  | 
54 | 65.9 µM | COc1cc(NC(C)CCCNC(=O)NC2CCCC2)c2ncccc2c1 (stereo unspecified) |  |  | 
55 | 52.4 µM | COc1cc(NC(C)CCCNC(=O)NCCCO)c2ncccc2c1 (stereo unspecified) |  |  | 
